hIAP block – human IAP inhibitors, primary screen, biochemical, luminescence, uHTS; purified IAP, CDP-Star luminescence, 30 min; hit rate 0.12% among 330,000; AID 2544, 2010; Intestinal-type alkaline phosphatase (Homo sapiens), P09923; inhibition, % at 10 µM;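 active means inhibition reaching a set limit with compound at 10 µM in the primary screen, cut at about 35% in these data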;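 further: plate controls were DMSO wells with enzyme for no effect and no-enzyme buffer wells for full effect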
Target sequence (P09923 whole entry, looked up): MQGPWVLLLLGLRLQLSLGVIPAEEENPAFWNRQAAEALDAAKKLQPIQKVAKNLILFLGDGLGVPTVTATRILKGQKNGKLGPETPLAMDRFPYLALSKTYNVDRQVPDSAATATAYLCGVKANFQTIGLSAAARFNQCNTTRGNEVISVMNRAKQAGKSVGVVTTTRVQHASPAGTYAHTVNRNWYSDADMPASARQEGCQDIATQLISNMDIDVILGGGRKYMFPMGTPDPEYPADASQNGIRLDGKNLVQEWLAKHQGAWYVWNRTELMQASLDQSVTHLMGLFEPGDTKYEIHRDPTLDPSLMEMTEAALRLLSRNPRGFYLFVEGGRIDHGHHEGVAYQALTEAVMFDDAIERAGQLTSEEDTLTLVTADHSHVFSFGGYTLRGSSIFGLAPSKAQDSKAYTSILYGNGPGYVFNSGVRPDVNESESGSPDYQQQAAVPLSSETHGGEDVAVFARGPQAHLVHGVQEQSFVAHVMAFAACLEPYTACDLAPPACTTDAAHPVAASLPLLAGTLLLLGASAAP
mIAP block – inhibitors of mouse IAP, primary screen, biochemical, luminescence, uHTS; intestinal alkaline phosphatase [Mus musculus]; purified mouse IAP, CDP-Star luminescence, 30 min; inhibition, % at 10 µM; hit rate 0.2% among 330,000; AID 2806, 2010;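 active means inhibition of at least 40% at 10 µM in the primary screen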;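 further: plate controls were DMSO with enzyme for no effect and no enzyme wells for full effect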
mIAP activ – activators of mouse IAP, primary screen, biochemical, luminescence, uHTS | AID 2805, 2010 | activation factor at 10 µM | hit rate 0.24% among 330,000 | muIAP, CDP-Star luminescence, 30 min; stronger effect = higher value; 1 = vehicle-only enzyme signal, 0 = enzyme-free wells;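 active means activation factor of at least 2 at 20 µM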
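System: mouse IAP enzyme. Reagent: CDP-Star chemiluminescent phosphatase substrate. Benchmarks: DMSO wells, no-enzyme wells. Times: 30 min enzyme-substrate-compound incubation at room temperature. Detection: luminescence from enzymatic CDP-Star hydrolysis. Doses: test compounds delivered from DMSO solution.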
hIAP act – human IAP activators, primary screen, biochemical, luminescence, uHTS. Intestinal-type alkaline phosphatase (Homo sapiens), P09923. purified human IAP, CDP-Star luminescence, 30 min; stronger effect = higher value; 1 = vehicle-only enzyme, 0 = enzyme-free background. hit rate 0.16% among 330,000. AID 2524, 2010. activation factor at 10 µM;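 active means activation factor of the enzyme at least 2-fold when tested at 20 µM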
bIAP activator – bovine intestinal alkaline phosphatase activators, primary screen, biochemical, bovine IAP, CDP-star luminescence; activation factor at 20 µM; hit rate 0.17% among 200,000; alkaline phosphatase, intestinal [Bos taurus]; purified bovine IAP, 30 min; stronger effect = higher value; fold of DMSO-control signal, blank-subtracted;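 active means activation factor of 2 or more at 20 µM, a signal rise over negative controls twice the positive control's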
bIAP inh – bovine intestinal alkaline phosphatase inhibitors, primary screen, selectivity assay for TNAP inhibitor project, biochemical, bovine IAP, CDP-star luminescence; 190,000 tested, under 10 active; AID 1019, 2008; inhibition, % at 20 µM; purified bovine IAP, 30 min;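 active means over 50% inhibition of intestinal alkaline phosphatase at 20 µM in the single-dose screen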
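Assay system: bovine IAP enzyme; medium: DEA buffer 100 mM, pH 9.8, with MgCl2 1.0 mM, ZnCl2 0.02 mM; doses: 20 µM single dose; incubation: enzyme reaction for 30 min at room temperature; detection: CDP-star luminescence signal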
mIAP inh confirm – inhibitors of mouse IAP, confirmation, biochemical, luminescence, single concentration; shares compounds with mIAP block; purified mouse IAP, CDP-Star luminescence, 30 min; inhibition, % at 10 µM; hit rate 4.7% among 11,000; AID 434971, 2010;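 active means inhibition of at least 40% at 10 µM in either of the two replicates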;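 further: plate controls were DMSO wells with enzyme for no effect and buffer wells lacking enzyme for full effect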
* = called active by the depositor; i = inactive; x = not tested or not shown. The list is not random: actives were taken first. Their share in the collection is about 0.72%.

SMILES | hIAP block | mIAP block | mIAP activ | hIAP act | bIAP activator | bIAP inh | mIAP inh confirm
O=c1cc(-c2ccccc2)oc2cc(O)c(O)c(O)c12 | -22.3 | 5.0 | 0.95 | 1.22 | x | x | x
O=C(NN1C(=O)/C(=C/C=C/c2ccco2)SC1=S)c1ccncc1 | 6.5 | 77.3* | 0.227 | 0.935 | x | x | 76.6*
COc1ccc(OC)c(S(=O)(=O)Nc2ccc(O)c(Sc3ncn[nH]3)c2)c1 | 16.7 | 49.7* | 0.503 | 0.833 | 0.9 | 13.3 | 51.9*
CC1=NN(c2ccccc2)C(=O)/C1=C\C=C1/N(C)c2ccccc2C1(C)C | 32.7 | 35.6 | 0.644 | 0.673 | 1.1 | -7.2 | x
CCOC(=O)c1c(NC(=O)CCN2C(=O)c3cccc([N+](=O)[O-])c3C2=O)sc(C(=O)OC(C)C)c1C | 5.0 | 6.7 | 0.933 | 0.95 | 1 | -0.6 | x
Oc1ccc(-c2csc(Nc3cccc4ccccc34)n2)cc1O | 31.8 | 63.3* | 0.367 | 0.682 | x | x | 80.0*
CC(C)c1ccc(NC(=O)NC(C)c2ccc3c(c2)OCO3)cc1 (centres undefined) | -15.5 | -352.2 | 4.52* | 1.16 | x | x | -231.2
CN(CCc1ccccn1)C(=O)CCNC(=O)Cn1cnc2ccccc2c1=O | 7.5 | -0.5 | 1 | 0.925 | 0.9 | 6.7 | x
O=C(O)CC1(CC(=O)Nc2ccc(F)cc2F)CCCCC1 | -3.7 | -1.1 | 1.01 | 1.04 | x | x | x
Cc1nnc(NC(=O)c2ccc(S(=O)(=O)N3CCOCC3)cc2)s1 | -3.2 | -9.1 | 1.09 | 1.03 | x | x | x
COc1ccc(CCN2C(=O)/C(=C\c3ccco3)SC2=S)cc1OC | -1.1 | 41.6* | 0.584 | 1.01 | 0.9 | 6.1 | 45.4*
CC(C)(C)c1ccc(NC(=O)NC2CCCc3ccccc32)cc1 (centres undefined) | -42.4 | i | 6.25* | 1.42 | x | x | -252.7
CCCCCCCCn1ccc(=N)cc1 | 2.5 | -4.7 | 1.05 | 0.975 | x | x | x
O=C(/C=C/c1ccco1)NC(=S)Nc1cccc(C(=O)O)c1 | 17.1 | 47.8* | 0.522 | 0.829 | x | x | 63.0*
CC(=O)N1[C@H](C)C=C[C@]1(Cc1ccccc1)C(=O)NCCc1c[nH]c2ccccc12 | 16.0 | 0.8 | 0.992 | 0.84 | x | x | x
COc1ccc(NC(=O)Nc2ccc3c(c2)C(=O)N([C@H](C)CO)C[C@H](C)[C@@H](CN(C)S(=O)(=O)c2ccc(F)cc2)O3)cc1 | 4.3 | -185.1 | 2.85* | 0.957 | x | x | -101.3
CCc1cc(=O)oc2cc(C)cc(OCc3nn[nH]n3)c12 | 29.1 | 13.6 | 0.864 | 0.709 | 1 | -1.3 | x
O=C(Nc1ccc(Cl)cc1)N[C@@H]1c2c(ccc3ccccc23)OC[C@@H]1CO | -10.6 | i | 13.2* | 1.11 | 1.1 | -11.4 | -385.4
Cc1c(Cc2ccccc2)c(=O)oc2cc(OCC(=O)N3CCC(C(=O)O)CC3)ccc12 | 17.1 | -5.5 | 1.05 | 0.829 | x | x | x
O=c1oc2ccccc2c(Nc2cccc(O)c2)c1[N+](=O)[O-] | 14.8 | 48.2* | 0.518 | 0.852 | 0.7 | 27.1 | 50.0*
CCNC(=S)N(Cc1ccco1)Cc1cc2cc3c(cc2[nH]c1=O)OCCO3 | 11.3 | 7.6 | 0.924 | 0.887 | 1 | 3.7 | x
c1ccc(-c2nccc(-c3ccco3)n2)nc1 | -12.8 | -0.4 | 1 | 1.13 | 1 | -0.1 | x
Oc1ccc(/C=N/N=C/c2ccc(O)c(O)c2)cc1O | -0.3 | 59.7* | 0.403 | 1 | x | x | 63.6*
NS(=O)(=O)c1ccc(Nc2nc(-c3ccc(O)cc3O)cs2)cc1 | -6.9 | 40.5* | 0.595 | 1.07 | 1.2 | -19.1 | 59.9*
COc1ccc(-c2csc(NC(=S)NC(=O)c3ccccc3)n2)cc1Br | -17.9 | 9.7 | 0.903 | 1.18 | x | x | x
SMILES | hIAP block | mIAP block | mIAP activ | hIAP act | bIAP activator | bIAP inh | mIAP inh confirm
COc1ccccc1C(CC(=O)Nc1ccc(C)c(C)c1)c1ccc(OC(C)C)cc1 (centres undefined) | 0.0 | -113.9 | 2.14* | 1 | 0.8 | 15.3 | -105.9
Cc1cc(C(=O)N/N=C/c2ccc([N+](=O)[O-])o2)c(C)o1 | 1.4 | 47.3* | 0.527 | 0.986 | x | x | 68.5*
CCCc1nnc(SCC(=O)Nc2ccccc2Cl)n1CC1CCCO1 (centres undefined) | -9.2 | 1.3 | 0.987 | 1.09 | x | x | x
Cn1cccc1C(=O)OCc1cc(Cl)cc2c1OCOC2 | -6.9 | 6.2 | 0.938 | 1.07 | 1 | -1.3 | 24.1*
CC(NC(=O)CSc1nc2c(c(C(F)(F)F)n1)CCc1ccccc1-2)c1ccccc1 (centres undefined) | 3.4 | 4.8 | 0.952 | 0.966 | 0.9 | 5.3 | x
COc1ccc(C)cc1S(=O)(=O)n1nc(C)cc1C | -13.3 | 4.9 | 0.951 | 1.13 | 1.1 | -8.1 | x
O=C(CN1C(=O)c2ccccc2S1(=O)=O)c1ccc(O)c(O)c1 | -4.4 | 52.7* | 0.473 | 1.04 | x | x | 57.1*
COc1ccc(S(=O)(=O)N2CCCC2c2cccs2)cc1 (centres undefined) | 18.9 | 5.3 | 0.947 | 0.811 | x | x | x
O=C1/C(=C/C=C/c2ccco2)SC(=S)N1c1ccc(O)cc1 | -5.7 | 79.5* | 0.205 | 1.06 | x | x | 77.0*
c1coc(-c2nc(-c3ccco3)c(-c3ccco3)nc2-c2ccco2)c1 | 0.9 | 71.2* | 0.288 | 0.991 | 0.9 | 5.9 | 84.2*
CN(C)C(CNC(=O)CSc1nc2ccccc2c(=O)n1Cc1ccco1)c1ccccc1 (centres undefined) | -4.3 | 9.4 | 0.906 | 1.04 | x | x | x
Oc1cc(O)c2c(c1)O[C@H](c1ccc(O)c(O)c1)[C@H](O)C2 | 18.9 | 81.7* | 0.183 | 0.811 | x | x | 61.9*
O=C(NN1C(=O)/C(=C/C=C/c2ccccc2)SC1=S)c1ccncc1 | 2.6 | 20.5 | 0.795 | 0.974 | 1.1 | -7.0 | x
C[C@H](CO)N1C[C@H](C)[C@@H](CN(C)S(=O)(=O)c2ccccc2)Oc2ccc(NC(=O)NC3CCCCC3)cc2C1=O | 1.5 | -301.6 | 4.02* | 0.985 | x | x | -178.7

High-throughput results: PubChem, Sanford-Burnham Center for Chemical Genomics
